pIC50: −log10 of the molar value.
Experiments:
[1] = Cytotoxicity against human A375-S2 cells after 72 hrs by MTS assay; assay type: functional, cell-based; settings: A375-S2, 72 h
Outline: (§1)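 Cells in DMEM with 10% FBS at 37 °C and 5% CO2 were plated at 5×10^3 per well and grown 24 h. They were then exposed 24 or 72 h to 0.5, 1, 5, 10, 25 and 50 µM, with final DMSO 0.5% and DMSO controls. MTS/PMS was added for 4 h at 37 °C. A492 was read with the medium blank subtracted and expressed as % of control. IC50 was taken from three independent experiments (mean ± S.E.).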

UACC-903 [2] = assay: Cytotoxicity against human UACC-903 cells assessed as decrease in cell viability after 24 hrs by MTS assay; assay type: functional, cell-based; outline: as §1
UACC-903 [3] = assay: Induction of apoptosis in human UACC-903 cells assessed as viable cells at 25 uM after 24 hrs using annexin-V-PE/7-AAD double staining by flow cytometry; assay type: functional; settings: UACC-903, 24 h, read-out: Activity
Outline: (§2)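 UACC 903 cells were exposed 24 h at 37 °C to 1, 5 or 25 µM, with DMSO as control. Cells were harvested, washed twice in cold PBS and resuspended at 1×10^6 cells/mL in binding buffer. They were stained with 7-AAD plus PE Annexin V for 20 min at room temperature in the dark and run by flow cytometry within 1 h. Gating: double-negative live, 7-AAD+ dead, Annexin V+/7-AAD− early apoptotic. Three separate experiments.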

UACC-903 [4] = assay: Induction of apoptosis in human UACC-903 cells assessed as early apoptotic cells at 25 uM after 24 hrs using annexin-V-PE/7-AAD double staining by flow cytometry; assay type: functional; outline: as §2
UACC-903 [5] = assay: Cytotoxicity against human UACC-903 cells assessed as decrease in cell viability after 72 hrs by MTS assay; assay type: functional, cell-based; outline: as §1
SK-MEL-37 (Homo sapiens) [6] = assay: Cytotoxicity against human SK-MEL-37 cells assessed as decrease in cell viability after 72 hrs by MTS assay
UACC-903 [7] = assay: Induction of apoptosis in human UACC-903 cells assessed as viable cells at 5 uM after 24 hrs using annexin-V-PE/7-AAD double staining by flow cytometry; assay type: functional; settings: UACC-903, 24 h, read-out: Activity; outline: as §2
Mus musculus [8] = assay: Systemic toxicity in Swiss Webster mouse assessed as mortality at 15 mg/kg, ip administered every day for 28 days; assay type: organism-based; design: dose 15 mg/kg, route intraperitoneal; settings: in vivo, 672 h
Outline: (§3)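 Swiss Webster mice, n = 4 per group, dosed i.p. once daily for 28 days at 5, 7.5, 10 or 15 mg/kg body weight. Body weight recorded twice per week; deaths noted over the dosing period.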

UACC-903 [9] = assay: Antitumor activity against human UACC-903 cells xenografted in athymic Harlan Sprague-Dawley nude mouse assessed as reduction in tumor growth at 8.5 to 10 mg/kg, ip administered daily for 24 days measured after 21 days; assay type: functional; settings: dose mg/kg 8.5-10; route intraperitoneal
Outline: (§4)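 Female athymic nude mice, 4–6 weeks old, received 5×10^6 UACC 903 cells s.c. in DMEM/10% FBS above both rib cages. After six days they were randomized at 5 mice/group, 2 tumors/mouse. Dosing was i.p. Mon/Wed/Fri, with one arm dosed daily; controls got DMSO vehicle. Tumor dimensions (calipers, mm³) and body weight were recorded three times weekly.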

UACC-903 [10] = assay: Induction of apoptosis in human UACC-903 cells assessed as late apoptotic cells at 25 uM after 24 hrs using annexin-V-PE/7-AAD double staining by flow cytometry; assay type: functional; outline: as §2
[11] = Cytotoxicity against human A375-S2 cells after 24 hrs by MTS assay; assay type: functional, cell-based; settings: A375-S2, 24 h; outline: as §1
UACC-903 [12] = assay: Cytotoxicity against human UACC-903 cells after 24 hrs by MTS assay; assay type: functional, cell-based; settings: UACC-903, 24 h; outline: as §1
UACC-903 [13] = assay: Induction of apoptosis in human UACC-903 cells assessed as viable cells at 1 uM after 24 hrs using annexin-V-PE/7-AAD double staining by flow cytometry; assay type: functional; settings: UACC-903, 24 h, read-out: Activity; outline: as §2
UACC-903 [14] = assay: Induction of apoptosis in human UACC-903 cells assessed as early apoptotic cells at 1 uM after 24 hrs using annexin-V-PE/7-AAD double staining by flow cytometry; assay type: functional; outline: as §2
UACC-903 [15] = assay: Induction of apoptosis in human UACC-903 cells assessed as late apoptotic cells at 5 uM after 24 hrs using annexin-V-PE/7-AAD double staining by flow cytometry; assay type: functional; outline: as §2
[16] = Cytotoxicity against human SK-MEL-37 cells after 24 hrs by MTS assay; assay type: functional, cell-based; outline: as §1
UACC-903 [17] = assay: Induction of apoptosis in human UACC-903 cells assessed as non-viable cells at 25 uM after 24 hrs using annexin-V-PE/7-AAD double staining by flow cytometry; assay type: functional; outline: as §2
A375-S2 [18] = assay: Cytotoxicity against human A375-S2 cells assessed as decrease in cell viability after 72 hrs by MTS assay; assay type: functional, cell-based; outline: as §1
Mus musculus [19] = assay: Systemic toxicity in Swiss Webster mouse assessed as weight loss at 10 mg/kg, ip administered every day for 28 days; assay type: organism-based; design: dose 10 mg/kg, route intraperitoneal; settings: in vivo, 672 h; outline: as §3
SK-MEL-37 (Homo sapiens) [20] = assay: Cytotoxicity against human SK-MEL-37 cells assessed as decrease in cell viability after 24 hrs by MTS assay
[21] = Cytotoxicity against human 1205 Lu cells after 24 hrs by MTS assay; assay type: functional, cell-based; outline: as §1
[22] = Cytotoxicity against human SK-MEL-37 cells after 72 hrs by MTS assay; assay type: functional, cell-based; outline: as §1
UACC-903 [23] = assay: Induction of apoptosis in human UACC-903 cells assessed as non-viable cells at 5 uM after 24 hrs using annexin-V-PE/7-AAD double staining by flow cytometry; assay type: functional; outline: as §2
A375-S2 [24] = assay: Cytotoxicity against human A375-S2 cells assessed as decrease in cell viability after 24 hrs by MTS assay; assay type: functional, cell-based; outline: as §1
UACC-903 [25] = assay: Antitumor activity against human UACC-903 cells xenografted in athymic Harlan Sprague-Dawley nude mouse assessed as reduction in tumor growth at 8.5 to 10 mg/kg, ip administered thrice per week for 24 days measured after 21 days; assay type: functional; settings: dose mg/kg 8.5-10; route intraperitoneal; outline: as §4
UACC-903 [26] = assay: Cytotoxicity against human UACC-903 cells after 72 hrs by MTS assay; assay type: functional, cell-based; settings: UACC-903, 72 h; outline: as §1
UACC-903 [27] = assay: Induction of apoptosis in human UACC-903 cells assessed as late apoptotic cells at 1 uM after 24 hrs using annexin-V-PE/7-AAD double staining by flow cytometry; assay type: functional; outline: as §2
UACC-903 [28] = assay: Induction of apoptosis in human UACC-903 cells assessed as early apoptotic cells at 5 uM after 24 hrs using annexin-V-PE/7-AAD double staining by flow cytometry; assay type: functional; outline: as §2
Mus musculus [29] = assay: Systemic toxicity in athymic Harlan Sprague-Dawley nude mouse xenografted with human UACC-903 cells assessed as reduction in body weight at 8.5 to 10 mg/kg, ip administered thrice a week for 24 days; assay type: organism-based; design: dose 8.5-10 mg/kg, route intraperitoneal; settings: in vivo, 576 h; outline: as §4
UACC-903 [30] = assay: Induction of apoptosis in human UACC-903 cells assessed as increase in apoptotic cells after 24 hrs using annexin-V-PE/7-AAD double staining by flow cytometry; assay type: functional, cell-based; outline: as §2
Mus musculus [31] = assay: Systemic toxicity in Swiss Webster mouse assessed as mortality at 10 mg/kg, ip administered every day for 28 days; assay type: organism-based; design: dose 10 mg/kg, route intraperitoneal; settings: in vivo, 672 h; outline: as §3
1205Lu [32] = assay: Cytotoxicity against human 1205 Lu cells assessed as decrease in cell viability after 72 hrs by MTS assay; assay type: functional, cell-based; outline: as §1
UACC-903 [33] = assay: Induction of apoptosis in human UACC-903 cells assessed as non-viable cells at 1 uM after 24 hrs using annexin-V-PE/7-AAD double staining by flow cytometry; assay type: functional; outline: as §2
1205Lu [34] = assay: Cytotoxicity against human 1205 Lu cells assessed as decrease in cell viability after 24 hrs by MTS assay; assay type: functional, cell-based; outline: as §1
[35] = Cytotoxicity against human 1205 Lu cells after 72 hrs by MTS assay; assay type: functional, cell-based; outline: as §1
Mus musculus [36] = assay: Systemic toxicity in Swiss Webster mouse assessed as reduction in body weight at 10 mg/kg, ip administered daily for 28 days; design: scale not given: the % may be the effect or the level left; settings: in vivo, 672 h
UACC-903 [37] = assay: Antitumor activity against human UACC-903 cells xenografted in athymic Harlan Sprague-Dawley nude mouse assessed as reduction in tumor growth at 9.5 to 10.6 mg/kg, ip administered thrice per week for 24 days measured after 21 days; assay type: functional; settings: dose mg/kg 9.5-10.6; route intraperitoneal; outline: as §4
Mus musculus [38] = assay: Systemic toxicity in athymic Harlan Sprague-Dawley nude mouse xenografted with human UACC-903 cells assessed as mortality at 10 mg/kg, ip administered daily for 28 days; assay type: organism-based; design: dose 10 mg/kg, route intraperitoneal; settings: in vivo, 672 h
Mus musculus [39] = assay: Systemic toxicity in athymic Harlan Sprague-Dawley nude mouse xenografted with human UACC-903 cells assessed as reduction in body weight at 9.5 to 10.6 mg/kg, ip administered thrice a week for 24 days; assay type: organism-based; design: dose 9.5-10.6 mg/kg, route intraperitoneal; settings: in vivo, 576 h; outline: as §4

With `O=C1c2cccc3cccc(c23)C(=O)N1CCN=C=S` the pIC50 [1] was 5.30, the Activity (UACC-903 [2]) was “Dose-dependent effect” and the viability at 25 µM (UACC-903 [3]) was 64.3%. The Activity (UACC-903 [4]) was 22.1%, the Activity (UACC-903 [5]) was “Dose-dependent effect” and the Activity (SK-MEL-37 (Homo sapiens) [6]) was “Dose-dependent effect”. For the same compound, the viability at 5 µM (UACC-903 [7]) was 69.3%, the Activity (Mus musculus [8]) was “Toxic” and the “growth inhibition (GI)” value (UACC-903 [9]) was 50%. The Activity (UACC-903 [10]) was 7.98%, the pIC50 [11] was 5.10 and the pIC50 (UACC-903 [12]) was 4.95. For the same compound, the viability at 1 µM (UACC-903 [13]) was 76.3%, the Activity (UACC-903 [14]) was 12.4% and the Activity (UACC-903 [15]) was 7.96%. For the same compound, the pIC50 [16] was 5.23, the Activity (UACC-903 [17]) was 5.59% and the Activity (A375-S2 [18]) was “Dose-dependent effect”. The Activity (Mus musculus [19]) was “Non-toxic”, the Activity (SK-MEL-37 (Homo sapiens) [20]) was “Dose-dependent effect” and the pIC50 [21] was 5.03. For the same compound, the pIC50 [22] was 5.66, the Activity (UACC-903 [23]) was 3.41% and the Activity (A375-S2 [24]) was “Dose-dependent effect”. For the same compound, the “growth inhibition (GI)” value (UACC-903 [25]) was 30%, the pIC50 (UACC-903 [26]) was 5.09 and the Activity (UACC-903 [27]) was 4.96%. For the same compound, the Activity (UACC-903 [28]) was 19.4%, the Activity (Mus musculus [29]) was “Non-toxic” and the Activity (UACC-903 [30]) was “Dose-dependent effect”. The Activity (Mus musculus [31]) was “Non-toxic”, the Activity (1205Lu [32]) was “Dose-dependent effect” and the Activity (UACC-903 [33]) was 6.41%. The Activity (1205Lu [34]) was “Dose-dependent effect” and the pIC50 [35] was 5.22.
For `N=C(N)SCCN1C(=O)c2cccc3cc([N+](=O)[O-])cc(c23)C1=O`, the pIC50 [1] was 5.02, the Activity (UACC-903 [2]) was “Dose-dependent effect” and the viability at 25 µM (UACC-903 [3]) was 47.2%. The Activity (UACC-903 [4]) was 40.2%, the Activity (UACC-903 [5]) was “Dose-dependent effect” and the Activity (SK-MEL-37 (Homo sapiens) [6]) was “Dose-dependent effect”. For the same compound, the viability at 5 µM (UACC-903 [7]) was 70.4%, the Activity (Mus musculus [8]) was “Toxic” and the Activity (UACC-903 [10]) was 12.3%. The Activity (Mus musculus [36]) was 10%, the pIC50 [11] was 4.73 and the pIC50 (UACC-903 [12]) was 4.83. For the same compound, the “growth inhibition (GI)” value (UACC-903 [37]) was 20%, the viability at 1 µM (UACC-903 [13]) was 76.9% and the Activity (UACC-903 [14]) was 20.1%. For the same compound, the Activity (UACC-903 [15]) was 3.99%, the pIC50 [16] was 4.63 and the Activity (Mus musculus [38]) was “Non-toxic”. The Activity (UACC-903 [17]) was 0.32%, the Activity (A375-S2 [18]) was “Dose-dependent effect” and the Activity (Mus musculus [19]) was “Non-toxic”. The Activity (SK-MEL-37 (Homo sapiens) [20]) was “Dose-dependent effect”, the pIC50 [21] was 4.40 and the pIC50 [22] was 4.83. The Activity (UACC-903 [23]) was 0.43%, the Activity (A375-S2 [24]) was “Dose-dependent effect” and the pIC50 (UACC-903 [26]) was 5.16. The Activity (UACC-903 [27]) was 2.41%, the Activity (UACC-903 [28]) was 25.1% and the Activity (Mus musculus [39]) was “Non-toxic”. For the same compound, the Activity (UACC-903 [30]) was “Dose-dependent effect”, the Activity (Mus musculus [31]) was “Non-toxic” and the Activity (1205Lu [32]) was “Dose-dependent effect”. For the same compound, the Activity (UACC-903 [33]) was 0.56%, the Activity (1205Lu [34]) was “Dose-dependent effect” and the pIC50 [35] was 4.79.
